Test results from PMC2757127 (Platelets, 2008).
Like-named read-outs stand apart in the source and are kept apart here. Each block holds one compound with its values, some of them ahead of it.

Experiments:
Type in all cases: cell-based
[1] = molecular target: T1, LPA3 (Homo sapiens, UniProt Q9UBY5); experiment: LPA-elicited Ca2+ transients in RH7777 cells stably expressing LPA3; conditions: for Effect on LPA3: heterologously expressed LPA3
T1 sequence (Q9UBY5 1-353): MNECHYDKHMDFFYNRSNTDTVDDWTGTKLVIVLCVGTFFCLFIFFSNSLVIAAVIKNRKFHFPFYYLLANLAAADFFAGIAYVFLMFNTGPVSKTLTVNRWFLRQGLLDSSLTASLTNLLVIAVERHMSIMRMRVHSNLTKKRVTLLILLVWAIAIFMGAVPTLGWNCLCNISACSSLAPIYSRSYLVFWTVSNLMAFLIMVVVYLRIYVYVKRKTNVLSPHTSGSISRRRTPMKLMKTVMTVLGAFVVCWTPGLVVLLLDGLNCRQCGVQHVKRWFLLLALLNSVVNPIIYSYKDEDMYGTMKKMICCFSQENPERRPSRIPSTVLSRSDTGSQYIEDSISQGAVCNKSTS

[2] = molecular target: LPA1 (Homo sapiens, UniProt Q92633); experiment: LPA-elicited Ca2+ transients in RH7777 cells stably expressing LPA1; conditions: for Effect on LPA1: heterologously expressed LPA1
Sequence of LPA1 (Q92633 whole entry): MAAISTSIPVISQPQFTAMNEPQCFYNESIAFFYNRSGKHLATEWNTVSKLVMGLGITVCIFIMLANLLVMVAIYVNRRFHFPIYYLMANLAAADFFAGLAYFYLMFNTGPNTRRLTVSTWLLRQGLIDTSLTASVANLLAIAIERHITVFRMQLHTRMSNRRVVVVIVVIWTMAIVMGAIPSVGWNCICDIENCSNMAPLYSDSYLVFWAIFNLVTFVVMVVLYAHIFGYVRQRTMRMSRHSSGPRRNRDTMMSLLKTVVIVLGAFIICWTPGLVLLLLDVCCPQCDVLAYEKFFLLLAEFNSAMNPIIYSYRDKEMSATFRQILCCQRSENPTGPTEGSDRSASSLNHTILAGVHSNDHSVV
How it was run: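 RH7777 cells stably expressing receptor, seeded on poly-L-lysine-coated wells at 5 × 10^4 cells/well overnight. Serum-starved 6 h in modified Krebs buffer (pH 7.4), loaded with Fura-2 AM for 35 min with 2% pluronic acid. Ca2+ recorded as the ratio of 520 nm emission at 340/380 nm excitation. Albumin arm: 15 µM BSA for 5 min before LPA. Quadruplicate.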

[3] = molecular target: LPA2 (Homo sapiens, UniProt Q9HBW0); experiment: LPA-elicited Ca2+ transients in RH7777 cells stably expressing LPA2; conditions: for Effect on LPA2: heterologously expressed LPA2
Sequence of LPA2 (Q9HBW0 whole entry): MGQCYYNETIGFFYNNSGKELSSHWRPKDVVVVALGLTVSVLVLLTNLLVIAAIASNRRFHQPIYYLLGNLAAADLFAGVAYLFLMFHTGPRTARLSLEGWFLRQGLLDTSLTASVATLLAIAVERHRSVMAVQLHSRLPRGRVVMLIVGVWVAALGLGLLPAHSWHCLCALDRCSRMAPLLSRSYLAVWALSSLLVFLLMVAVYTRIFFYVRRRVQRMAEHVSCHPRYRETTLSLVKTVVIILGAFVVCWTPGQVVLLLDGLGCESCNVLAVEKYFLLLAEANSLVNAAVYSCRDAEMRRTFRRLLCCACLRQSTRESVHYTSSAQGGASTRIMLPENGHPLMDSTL

[4] = molecular target: LPA5 (Homo sapiens, UniProt Q9H1C0); experiment: LPA-elicited Ca2+ transients in RH7777 cells transiently transfected with LPA5; conditions: for Effect on LPA5: heterologously expressed LPA5; for Emax: relative to LPA 18:1
Sequence of LPA5 (Q9H1C0 whole entry): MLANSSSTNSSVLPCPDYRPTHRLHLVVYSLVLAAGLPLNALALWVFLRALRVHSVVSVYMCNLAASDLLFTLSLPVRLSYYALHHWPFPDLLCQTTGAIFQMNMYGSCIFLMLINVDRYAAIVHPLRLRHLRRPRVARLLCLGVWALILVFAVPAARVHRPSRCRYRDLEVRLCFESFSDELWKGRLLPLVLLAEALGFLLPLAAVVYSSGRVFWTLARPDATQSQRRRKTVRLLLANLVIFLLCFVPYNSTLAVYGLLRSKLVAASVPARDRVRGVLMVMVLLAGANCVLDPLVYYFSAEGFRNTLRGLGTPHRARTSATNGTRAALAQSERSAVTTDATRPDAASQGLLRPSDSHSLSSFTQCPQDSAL

[5] = molecular target: LPA4 (Homo sapiens, UniProt Q99677); experiment: LPA-elicited Ca2+ transients in CHO cells stably expressing LPA4; conditions: for Effect on LPA4: Table II, heterologously expressed LPA4
Sequence of LPA4 (Q99677 whole entry): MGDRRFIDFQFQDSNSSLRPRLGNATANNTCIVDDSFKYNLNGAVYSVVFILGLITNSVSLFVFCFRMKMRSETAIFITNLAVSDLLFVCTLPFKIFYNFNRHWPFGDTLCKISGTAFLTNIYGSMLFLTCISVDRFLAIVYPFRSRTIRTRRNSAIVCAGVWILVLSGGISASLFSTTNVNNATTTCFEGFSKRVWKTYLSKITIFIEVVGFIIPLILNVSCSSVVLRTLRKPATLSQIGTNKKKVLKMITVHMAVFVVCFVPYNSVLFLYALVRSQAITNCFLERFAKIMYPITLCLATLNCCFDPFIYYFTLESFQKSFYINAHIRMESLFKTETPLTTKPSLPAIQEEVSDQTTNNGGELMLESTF

[6] = tested on: human platelets; experiment: Measurement of platelet cAMP; conditions: LPA 0.02–40 µM, 30 s–15 min; iloprost 50 nM, 1 minute
How it was run: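 Human platelets from PRP pretreated with acetylsalicylic acid 1 mM and apyrase 0.3 U/mL (15 min, 37°C), washed, resuspended at 400,000/µL in HEPES buffer with glucose and apyrase (pH 7.4). Stirred suspensions were warmed 2 min at 37°C, then exposed to agonist for the set time. cAMP was measured by enzyme immunoassay. Mean ± SD, n=3 donors; Student's test, P 0.05.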

[7] = tested on: washed human platelets; experiment: Platelet shape change; conditions: read-out: Platelets EC50, Table IV, n=4, mean ± SD
How it was run: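 Washed human platelets were prepared from aspirin (1 mM)/apyrase-treated PRP and resuspended at 400,000/µL in HEPES buffer (pH 7.4) with glucose and 0.6 U/mL apyrase. Stirred at 1100 rpm and 37°C for 2 min, then given increasing agonist concentrations in methanol or FAF-BSA buffer (lipid:BSA 4:1). Shape change read as the fall in light transmission in an aggregometer. Four donors.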

[8] = read-out: LPA5 transiently transfected RH7777 cells EC50, Table IV, mean ± SD
[9] = 15µM FAF-BSA, 5 min pre-incubation

Effect on LPA3 ([1]; Table II): Partial agonist
EC50 ([1]; Table II, LPA3): 730 nM
Emax ([1]; Table II, LPA3, relative to LPA 18:1): 81%
Effect on LPA1 ([2]; Table II): Partial agonist
EC50 ([2]; Table II, LPA1): 740 nM
Emax ([2]; Table II, LPA1, relative to LPA 18:1): 63%
Effect on LPA2 ([3]; Table II): Partial agonist
EC50 ([3]; Table II, LPA2): 11900 nM
Emax ([3]; Table II, LPA2, relative to LPA 18:1): 46%
Effect on LPA5 ([4]; Table II): Partial agonist
EC50 ([4]; Table II, LPA5): 420 nM
Emax ([4]; Table II, LPA5): 23%
Effect on LPA4 [5]: No effect
Compound: CCCCCCCCCCCCCCCC(=O)N[C@@H](COP(=O)(O)O)C(=O)O [NPSPA, N-palmitoyl-serine phosphoric acid]

Compound: CCCCCCCCCCCCCCCC(=O)N[C@@H](Cc1ccc(OP(=O)(O)O)cc1)C(=O)O [NPTPA, N-palmitoyl-tyrosine phosphoric acid]
Effect on LPA3 ([1]; Table II): No effect
Effect on LPA1 ([2]; Table II): Antagonist
Ki ([2]; Table II, LPA1, inhibitory binding constant): 530 nM
Ki ([2]; read-out: Ki at LPA1, text b35): 533 nM
Effect on LPA2 ([3]; Table II): No effect
Effect on LPA5 ([4]; Table II): Partial agonist
Emax ([4]; Table II, LPA5): 72.0%
Effect on LPA4 [5]: No effect

Compound: CCCCCCCCCCCCCCCC(=O)OC[C@@H](O)COP(=O)(O)O [acyl-LPA 16:0]
Change in platelet cAMP levels [6]: did not affect

EC50 [4, 8]: 4.1 ± 2.1 nM
EC50 [7]: 4.6 ± 0.98 nM
Compound: CCCCCCCCCCCCCCCCOC[C@@H](O)COP(=O)(O)O [alkyl-LPA 16:0]
Change in platelet cAMP levels [6]: did not affect

EC50 [4, 8]: 69.9 ± 21.4 nM
EC50 [7]: 20.2 ± 17.5 nM
Compound: CCCCCCCCCCCCCCCCCCOC[C@@H](O)COP(=O)(O)O [alkyl-LPA 18:0]

Compound: CC#CCC(C)[C@H](O)/C=C/[C@@H]1[C@H]2C/C(=C/CCCC(=O)O)C[C@H]2C[C@H]1O (stereo partly drawn) [iloprost]
Change in platelet cAMP levels [6]: robust increase

Effect on activation of LPA3 by LPA [1, 9]: did not inhibit
Effect on activation of LPA1 by LPA [2, 9]: did not inhibit
Effect on activation of LPA2 by LPA [3, 9]: did not inhibit
Effect on activation of LPA5 by LPA [4, 9]: did not inhibit
Inhibition of LPA4 activation [5, 9]: 40%
Compound: fatty acid free bovine serum albumin [FAF-BSA]
